High-throughput results from PubChem.
Rows were chosen to be rich in hits. Some 3.5% of all compounds tested hit in one or more screens of this group.
TCR-CD3 inh: blocks the human TCR-CD3 interaction; TAMRA-labeled TCR probe fluorescence, biochemical; inhibition, % at 9.4 µM; 0.37% of 360,000 active;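 also: recombinant mutant TCR 2C K166C tagged with TAMRA read by polarization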
rCAG RNA binder: r(CAG) repeat RNA binding; 1.3% of 370,000 active; AID 651821; inhibition, % at 3 µM; TO-PRO-1 dye displacement fluorescence;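 active = inhibition above the plate cutoff, the mean of all test compounds on that plate plus 3 SD, cut at about 35% in these data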;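 also: higher means more dye released from RNA so lower well fluorescence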
mABHD4 FP: inhibits mouse alpha/beta hydrolase domain 4 | purified mABHD4, FP-Rh probe fluorescence polarization | Q8VD66 | inhibition, % at 8.92 µM | 0.54% of 370,000 active;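 active = inhibition exceeding the mean over every tested compound plus 3 SD, cut at about 30% in these data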
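Assay system: Wild-type mouse ABHD4 protein | Medium: HEPES pH 7.0 buffer, 150 mM NaCl, 0.01% Pluronic F-127 | Incubation: Enzyme–compound pre-incubation 45 min, then probe 60 min, both 25 °C | Technique: Fluorescence polarization with parallel and perpendicular emission, 525/598 nm | Evaluation: % inhibition of FP-Rh probe binding versus controls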
HTRA1 inhibitor: blocks human HTRA1 serine peptidase; Q92743; recombinant HTRA1, FP-rhodamine activity-based probe, fluorescence polarization; inhibition, % at 5.96 µM; 0.5% of 340,000 active; AID 504803; in the data active = inhibition above about 36%
PRMT1 FP inh: PRMT1 (human) inhibition, primary screen. 1.3% of 370,000 active. Q99873. recombinant PRMT1, activity-based probe fluorescence polarization. inhibition, % at 2.79 µM. AID 652257;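 active = inhibition above about 21% made by adding two undisclosed values, limit read from the data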
SIAE inh: blocks human sialic acid acetylesterase; AID 1053197; inhibition, % at 9.66 µM; SIAE FP-Rh probe binding, fluorescence polarization; 0.69% of 370,000 active; Q9HAT2;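 active = inhibition above a cutoff: mean of compounds within the control limits plus 3 SD of those, cut at about 17% in these data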
Target sequence (Q9HAT2 whole entry, looked up): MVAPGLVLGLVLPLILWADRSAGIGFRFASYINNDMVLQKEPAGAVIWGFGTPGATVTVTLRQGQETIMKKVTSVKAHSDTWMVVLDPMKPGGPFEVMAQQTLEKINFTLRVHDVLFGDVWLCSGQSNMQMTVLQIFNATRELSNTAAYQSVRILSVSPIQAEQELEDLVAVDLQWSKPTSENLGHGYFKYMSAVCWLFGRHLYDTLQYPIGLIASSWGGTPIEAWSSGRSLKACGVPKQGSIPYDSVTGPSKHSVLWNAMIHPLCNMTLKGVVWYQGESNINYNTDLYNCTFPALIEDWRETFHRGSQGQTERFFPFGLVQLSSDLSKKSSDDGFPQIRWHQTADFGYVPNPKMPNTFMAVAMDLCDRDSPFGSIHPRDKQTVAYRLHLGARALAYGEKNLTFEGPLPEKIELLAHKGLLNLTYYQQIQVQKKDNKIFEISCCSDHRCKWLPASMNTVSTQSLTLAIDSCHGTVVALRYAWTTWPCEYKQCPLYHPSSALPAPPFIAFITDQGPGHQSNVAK
HTRA1 inh conf: confirmation of human HTRA1 inhibitors; AID 540248; 66% of 1,600 active; recombinant HTRA1, FP-rhodamine activity-based probe, fluorescence polarization; shares compounds with HTRA1 inhibitor; inhibition, % at 5.96 µM;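 active = mean inhibition over three repeats above a set limit taken from the earlier primary screen, cut at about 37% in these data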;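 also: inhibitors block probe binding so polarization drops and inhibition rises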
BSA TAMRA ctr: counter-screen for TCR-CD3 interaction inhibitors: BSA probe. 10% of 1,200 active. shares compounds with TCR-CD3 inh. inhibition, % at 9.4 µM. TAMRA-labeled BSA probe fluorescence counterscreen; in the data active = inhibition above about 23%
TCR-CD3 inh conf: confirmation of human TCR-CD3 interaction inhibitors; inhibition, % at 9.4 µM; AID 652036; TAMRA-labeled TCR probe fluorescence binding assay; shares compounds with TCR-CD3 inh; 48% of 1,200 active
PRMT1 confirm: PRMT1 (human) inhibition, FP confirmation; shares compounds with PRMT1 FP inh; recombinant His-PRMT1, activity-based probe fluorescence polarization; inhibition, % at 2.79 µM; 42% of 3,300 active; AID 687036;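 active = mean inhibition across replicates above the hit cutoff derived for the earlier primary screen, cut at about 22% in these data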
ABHD4 confirm: confirmation of mouse ABHD4 inhibitors; AID 720658; purified mABHD4, FP-Rh probe fluorescence polarization; shares compounds with mABHD4 FP; 55% of 1,800 active; inhibition, % at 8.92 µM;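 active = mean inhibition across replicates above the hit cutoff set in the primary screen, cut at about 30% in these data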
SIAE confirm: confirmation of human SIAE inhibitors. shares compounds with SIAE inh. SIAE FP-Rh activity-based probe, fluorescence polarization. inhibition, % at 9.66 µM. 13% of 2,300 active. AID 1117263;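 active = mean inhibition of the replicates above the hit cutoff set in the primary screen, cut at about 17% in these data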;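 also: inhibitors lower polarization as more probe stays unbound to SIAE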
Numbers stand for hits; - = inactive; . = not tested or not shown. Rule as the data show it, unless noted: active = inhibition above about 19%; inactive = the rest.

SMILES	TCR-CD3 inh	rCAG RNA binder	mABHD4 FP	HTRA1 inhibitor	PRMT1 FP inh	SIAE inh	BSA TAMRA ctr	TCR-CD3 inh conf	others
CCCCNC(=O)C[C@H]1C[C@@]2(C(=O)OC)C(=C[C@H](C(C)(C)C)O[C@@H]2C)N(Cc2cccc3ccccc23)C1=O	.	-	-	.	-	-	.	.
COc1ccc(C(=O)NNC(=S)NC(=O)c2cccs2)cc1	23	-	-	-	-	-	-	30
COC(=O)C1CN(Cc2cn(Cc3ccc(OC)cc3)nn2)CCS(=O)(=O)N1Cc1ccccc1 (stereo not drawn)	.	-	-	.	-	-	.	.
Cc1ccc(N(C(=O)c2ccc(S(=O)(=O)N3CCCC3)cc2)C2C=CS(=O)(=O)C2)cc1 (stereo not drawn)	-	-	-	-	-	-	.	.
COc1ccc(CC(=O)N2CCC(n3nccc3NC(=O)C3CC3)CC2)cc1	-	-	-	-	-	-	.	.
O=C(COC(=O)c1cc(-c2cccs2)nn1-c1ccccc1)Nc1ccc(Cl)c([N+](=O)[O-])c1	45	-	-	-	-	-	-	-
CN(Cc1ccccc1F)C(=O)C1CCC(CNS(=O)(=O)c2cccc3cccnc23)CC1 (stereo not drawn)	.	-	-	.	-	-	.	.
Cc1ccnc(SCc2cc(=O)c(OC(=O)c3ccc(C#N)cc3)co2)n1	.	.	-	.	-	-	.	.
CC(NC(=O)c1ccccc1NC(=O)c1ccncc1)c1ccccc1 (stereo not drawn)	-	-	-	-	-	-	.	.
Cc1ccc[n+](-c2[nH]c(=O)sc2/C=N/NC(=O)c2ccccc2[O-])c1	19	-	-	-	-	-	-	-
O=C(CSc1ccccn1)Nc1ccc2c(c1)C(=O)c1ccccc1C2=O	-	-	-	-	-	-	.	.
O=C(O)CN1C(=O)/C(=C/c2ccsc2)SC1=S	-	-	-	.	-	-	.	.
COC/C=C/C1=CC2=CC(=O)C(C)(OC(=O)c3cnc4ccccc4n3)C(=O)C2=CN1Cc1ccc(OC)cc1 (stereo not drawn)	-	-	-	-	-	-	.	.
Cc1ccc(S(=O)(=O)N(C)c2ccc(OCC(=O)Nc3nc4ccccc4s3)cc2)cc1	21	-	-	-	-	-	-	-
Cc1cc(C(=O)C(C)OC(=O)c2ccc(NC(=O)CC#N)cc2)c(C)n1-c1ccc(OC(F)F)cc1 (stereo not drawn)	24	-	-	-	-	-	-	-
Cc1noc(C)c1COc1ccc(C(=O)NNC(=O)c2ccccc2O)cc1	25	-	-	-	-	-	-	26
O=C(Cn1nc2ccccc2n1)N/N=C/c1cc([N+](=O)[O-])ccc1O	26	-	-	-	-	-	-	26
Cc1ccc(NC(=S)Nc2ccc(C(C)C)cc2)cc1S(=O)(=O)N1CCCCCC1	22	-	-	-	-	-	-	-
Fc1cccc(CNC(=S)OC2CCC23CCC(c2ccccc2)CC3)c1 (stereo not drawn)	.	-	-	.	-	-	.	.
CCOC(=O)C1=C(C)N=c2s/c(=C\c3ccc(C(=O)O)cc3)c(=O)n2C1c1ccc(OC)cc1OC (stereo not drawn)	-	-	-	-	-	-	.	.
O=C(Nc1ccc(F)cc1)OCc1cn(Cc2cc(F)ccc2F)nn1	.	-	-	.	-	-	.	.
CCOc1ccccc1C=C1SC(=S)NC1=O	-	-	-	-	-	-	.	.
Cc1ccc(C(=O)Nc2cnc3ccccn3c2=O)cc1	25	-	-	-	-	-	-	-
CCOC(=O)CSc1nc2c(sc(=S)n2-c2ccccc2)c(=O)n1-c1ccc(OC)cc1OC	-	-	-	-	-	-	.	.
Cc1cccc(-c2cccc3c4c([nH]c23)[C@@H]2C[C@H](N(C)C(=O)Nc3ccccc3)[C@H]([C@H](C)O)C(=O)N2CC4)c1	.	-	-	.	-	-	.	.
SMILES	TCR-CD3 inh	rCAG RNA binder	mABHD4 FP	HTRA1 inhibitor	PRMT1 FP inh	SIAE inh	BSA TAMRA ctr	TCR-CD3 inh conf	others
O=C(N/N=C/c1cc([N+](=O)[O-])ccc1O)c1ccc(COc2ccc3c(c2)CCC3)o1	45	-	-	-	-	-	-	-
Cc1ccc(C(=O)N2CCN(c3cccc(C)c3C)CC2)o1	33	-	-	-	-	-	-	-
O=C(CSc1ccccc1)NNC(=O)c1ccccc1O	19	-	-	-	-	-	-	26
CCN1CCCCC(NC(=O)c2ccccc2)C1=O (stereo not drawn)	.	-	-	.	-	-	.	.
CCOc1cc(/C=C2\SC(=O)N(CC(=O)Nc3ccccc3F)C2=O)cc([N+](=O)[O-])c1O	-	-	-	-	-	-	.	.
Cc1c(NC(=O)C2CCCN(S(=O)(=O)c3ccccc3[N+](=O)[O-])C2)c(=O)n(-c2ccccc2)n1C (stereo not drawn)	.	-	-	.	-	-	.	.
O=C(CN1CCN(c2ccccc2)CC1)N1CCc2[nH]c3ccccc3c2C1	22	-	-	-	-	-	-	-
O=C(CCl)N1c2ccccc2Oc2ccc3ccccc3c21	22	-	62	80	60	22	.	.	HTRA1 inh conf=-;PRMT1 confirm=40;ABHD4 confirm=-;SIAE confirm=-
O=C(NCCc1c[nH]c2ccccc12)OCc1cn(-c2cccc(Cl)c2)nn1	.	-	-	.	-	-	.	.
CC1(C(=O)NS(=O)(=O)c2cccc(Cl)c2)CCN1C(=O)Cc1ccsc1 (stereo not drawn)	-	-	-	.	-	-	.	.
COc1ccc(S(=O)(=O)N2CCN(CC(=O)c3ccc(O)c(O)c3)CC2)cc1	25	-	-	-	-	-	-	-
O=C(N/N=C/c1c(O)ccc2ccccc12)c1cccc(C(F)(F)F)c1	-	-	-	57	-	25	.	.	HTRA1 inh conf=58;SIAE confirm=-
COc1cc([N+](=O)[O-])cc(/C=N/NC(=O)c2cccnc2)c1O	32	-	-	-	-	-	-	19
Nc1[nH]c(C(=O)c2ccc(Br)cc2)c(-c2c(F)cccc2F)c1C(=O)NCCc1c[nH]c2ccccc12	-	-	-	.	-	-	.	.
COC(=O)[C@]12C[C@H](CC(=O)N3CCOCC3)C(=O)N(Cc3ccc4c(c3)OCO4)C1=C[C@H](C(C)C)O[C@@H]2C1CC1	.	-	-	.	-	-	.	.
COc1ccc(OCC(=O)N2CCC(n3nccc3NC(=O)C3CC3)CC2)cc1	21	-	-	-	-	-	-	-
C/C(=N\NC(=O)c1nnn(-c2nonc2N)c1CN(C)c1ccccc1)c1ccccc1O	41	-	-	-	-	-	-	29
O=C(CSc1nc2cc(Cl)ccc2c(=O)n1Cc1ccco1)Nc1ccc(S(=O)(=O)N2CCOCC2)cc1	20	-	-	-	-	-	-	26
O=C1CC(=O)N(Cc2ccco2)C(=S)N1	.	.	.	-	.	.	.	.
